The values that follow come from PubChem BioAssay AID493097 (Broad Institute, 2011).

Broadly, the AC50 is the concentration at which the activity in the assay is half-maximal.

The source made the active and inactive calls.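 How the source made its calls: active means falling signal with a fitted half-maximal concentration at most ten times the top valid dose; inconclusive means flat fit with 30 to 70 percent inhibition, or a poor fit; inactive means the rest.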

Tested on in the first test: not listed separately
Description: inhibition of V. harveyi QS light output, dose response, counter-screen for LuxS inhibitor project, strain BB721, dry powder, set 4 (AID 493097). The settings on record: Vibrio harveyi BB721 constitutive QS, luminescence, 9 h; at 16 µM (top of the series). The procedure, abridged:
(§1)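 Assay system: Vibrio harveyi strain BB721 with constitutively active quorum sensing | Amount: Bacteria seeded at starting optical density OD600 0.0005 | Incubation: Compound exposure of bacteria for 9 h at 30 °C | Buffer or medium: AB medium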
Consider `Cn1cnc(S(=O)(=O)Nc2ccccc2Cl)c1`, for which the activity change, negative = inhibition was 12.3% (inactive).

For `CCc1ccc(-c2ccc(C(=O)O)n2C)cc1`, the activity change, negative = inhibition was -7.36% (inactive).

In the case of `COc1ccccc1NS(=O)(=O)c1cn(C)cn1`, the activity change, negative = inhibition is -0.736% (inactive).

For `Cc1ccccc1NS(=O)(=O)c1cn(C)cn1`, the activity change, negative = inhibition was 5.69% (inactive). The same measure, in the same setting: the figure for `Cn1cnc(S(=O)(=O)Nc2ccccc2F)c1` is 6.38% (inactive); for `CN(C)C(=O)c1ccccc1NS(=O)(=O)c1cn(C)cn1` it is 8.65% (inactive); for `CC(=O)Nc1ccccc1NS(=O)(=O)c1cn(C)cn1` it is 6.64% (inactive).

The subject of the next test is Vibrio harveyi BB721 constitutive QS, luminescence, 9 h. The test is described as above.
Conditions: not given
In short, it runs like this:
as §1
Consider `O=C1C=C/C(=C/Br)O1`, for which the concentration at half-maximal activity (AC50) is 3.92 µM.

Turning to `Cn1cnc(S(=O)(=O)Nc2ccc(OC(F)(F)F)cc2)c1`, the AC50 is 14.1 µM. `O=S(=O)(Nc1ccccn1)c1ccc(Oc2ccccc2)cc1`: the AC50 was 15.5 µM. Regarding `O=S(=O)(Nc1cccnc1)c1ccc(Oc2ccccc2)cc1`, the concentration at half-maximal activity (AC50) was 0.775 µM. Take `C=Cn1c(C(=O)O)ccc1-c1ccc(CC)cc1`: the AC50 is 13.1 µM.
